CRFBP-R2 agonist: agonists of CRF-BP/CRF-R2 complex, primary screen, cell-based, HEK293, calcium dye fluorescence, uHTS; AID 588473, 2011; calcium dye fluorescence (FLIPR); percent of saturating CRF peptide response; activation, % at 13.2 µM; CRF-binding protein / CRF receptor 2 complex (human); 350,000 compounds, 0.46% hits;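 active = activation of at least 50%, plus an integration ratio under a set limit after plate pattern correction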;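 note: plate controls were neutral control wells without compound for no effect and CRF at EC100 for full effect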
TAAR1 antag: human TAAR1 antagonists, primary screen, Fluo-8 calcium fluorescence, CHO RD-HGA16 cells. antagonist. AID 624466, 2012. 360,000 compounds, 1.5% hits. inhibition, % at 3 µM;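 active = inhibition above a per-plate cutoff, the mean inhibition of test compounds on that plate plus 3 SD, cut at about 49% in these data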;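 note: 0% = DMSO plus EC80 beta-PEA response and 100% = DMSO alone without agonist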
Target sequence (Q96RJ0 whole entry, looked up): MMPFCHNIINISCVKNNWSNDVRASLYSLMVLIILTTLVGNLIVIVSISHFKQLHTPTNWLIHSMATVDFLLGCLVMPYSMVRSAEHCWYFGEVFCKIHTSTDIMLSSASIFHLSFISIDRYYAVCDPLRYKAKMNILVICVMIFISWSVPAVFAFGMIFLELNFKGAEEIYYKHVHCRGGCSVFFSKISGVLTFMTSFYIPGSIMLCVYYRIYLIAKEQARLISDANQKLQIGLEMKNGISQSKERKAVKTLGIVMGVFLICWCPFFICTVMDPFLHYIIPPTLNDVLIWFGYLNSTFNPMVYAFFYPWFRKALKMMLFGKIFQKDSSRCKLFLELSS
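Test system – hTAAR1-expressing CHO RD-HGA16 cells, Gα16-coupled · Also added – β-PEA at EC80 concentration, post-compound challenge · Compound – 3 µM, single point · Incubation – dye loading 75 min at 37 °C, then 30 min room temperature · Measured by – Fluo-8 intracellular calcium dye fluorescence, real-time kinetic reads · Benchmarks – vehicle and agonist controls · Replicates – singlicate, one well per test compound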
TMEM16A inh: TMEM16A chloride channel inhibitors, primary screen, cell-based, HTS. Anoctamin-1 (Mus musculus), Q8BHY3. HEK293 TMEM16A/YFP iodide influx fluorescence, ionomycin. normalized B-score (activity score, 25-100; higher = stronger inhibition) at 10 µM. 310,000 compounds, 1.2% hits;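 active = ratio plate-corrected score three or more library SD toward inhibition, starting fluorescence score within five deviations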;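 note: score derived from kinetic fluorescence span divided by baseline fluorescence per well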
CRFR2-BP antag: antagonists of CRF-BP/CRF-R2 complex, primary screen, cell-based, HEK293, calcium dye fluorescence, uHTS; CRF-induced calcium fluorescence; inhibition, % at 11.8 µM; 350,000 compounds, 0.59% hits;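 active = inhibition of the ligand-induced calcium signal above about 50% at the single tested concentration, limit read from the data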
TMEM16A act: TMEM16A chloride channel activators or potentiators, primary screen, cell-based, HTS; HEK293 TMEM16A/YFP-H148Q/I152L, iodide quench fluorescence; stronger effect = lower value; 340,000 compounds, 0.3% hits; B-score at 10 µM; Anoctamin-1 (Mus musculus), Q8BHY3;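 active = fluorescence-ratio B-score plate-corrected deviation score at least 3 library SD below zero, with starting fluorescence score within 5 deviations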;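 note: channel opened by trigger with iodide after compound preincubation; score built on the fluorescence ratio of max minus min over baseline; more negative score means more quench and so TMEM16A activation or potentiation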
TAAR1 ag: human TAAR1 agonists, primary screen, Fluo-8 calcium fluorescence, CHO RD-HGA16 cells; Trace amine-associated receptor 1 (Homo sapiens), Q96RJ0; AID 624467, 2012; vehicle wells 0%, saturating PEA agonist 100%; 360,000 compounds, 0.99% hits; activation, % at 3 µM;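 active = activation above the mean activation of all test compounds in the run plus 3 SD, cut at about 38% in these data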
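Test system: RD-HGA16 (CHO) cells co-expressing Gα16 and hTAAR1; dosing: one-point dosing at 3 µM (nominal); timing: 17-24 h seeding, 75 min 37 °C dye, 30 min RT; signal: kinetic Fluo-8 calcium fluorescence; read-out basis: % activation relative to PEA EC100 response; controls: DMSO and PEA EC100; replicates: n 1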
TMEM16A reconf: TMEM16A chloride channel inhibitors, confirmation, cell-based, re-confirmation | shares compounds with TMEM16A inh | HEK293 TMEM16A/YFP-H148Q, iodide quench fluorescence; ionomycin added to raise cell calcium | inhibition, % at 10 µM | 2,300 compounds, 39% hits | AID 652189, 2013;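 active = mean duplicate percent inhibition, scaled so buffer wells are 0 and the reference blocker 100, over three buffer SD above buffer mean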
HEK293 Ca mobil: calcium mobilization in TMEM16A/YFP HEK293 cells, confirmation, counter-screen for TMEM16A inhibitor project. 2,300 compounds, 2% hits. AID 652231, 2013. calcium response (% of ionomycin), % at 10 µM. Fluo4 calcium mobilization. shares compounds with TMEM16A inh;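 active = duplicate-averaged calcium signal over 20% of the ionomycin maximum, relative to buffer baseline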;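 note: each well's signal is peak minus trough fluorescence divided by its pre-addition baseline; 0% = buffer wells and 100% = ionomycin wells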
YFP-HEK293 quench: iodide YFP quench changes in parental YFP-HEK293, counter-screen for TMEM16A inhibitor project, cell-based; YFP ratio F(max-min)/F0 at 10 µM; 2,300 tested, under 10 active; shares compounds with TMEM16A inh; ionomycin; AID 652233, 2013;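 active = yellow fluorescent protein signal ratio exceeding the buffer control mean by over 5 SD of those controls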;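 note: ratio is mean of duplicate wells from kinetic YFP trace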
ClC-1 rat inh: ClC-1 chloride channel inhibition, selectivity assay for TMEM16A inhibitor project, cell-based, voltage-dependent ClC-1; shares compounds with TMEM16A inh; CHO ClC-1-YFP, iodide influx fluorescence quench; iodide control reads 0, buffer control 100; ratio percent, % at 10 µM; 2,300 tested, under 10 active;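 active = duplicate-mean ratio percent above the mean of iodide-only control wells, which defines zero, plus 5 of their SD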;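 note: higher percent means stronger block of ClC-1 iodide influx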
nonsel antag count: nonselective antagonists in TAAR1 counter-screen cells, counter-screen for hTAAR1 antagonist project, cell-based, fluorescence, calcium | shares compounds with TAAR1 antag | counterscreen cell line, antagonist mode | inhibition, % at 3 µM | 2,400 compounds, 77% hits; in the data active = inhibition above about 22%;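 note: CHO-Ga16 host cells stimulated with ATP at an EC80 level; 0% = agonist EC80 plus vehicle and 100% = vehicle without agonist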
TAAR1 ant conf: human TAAR1 antagonists, retest of hits, confirmation, cell-based, fluorescence. shares compounds with TAAR1 antag. TAAR1-expressing cells, fluorescence antagonist read-out. inhibition, % at 3 µM. 2,400 compounds, 40% hits. AID 651785, 2012; in the data active = inhibition above about 49%;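 note: CHO-Ga16 host cells challenged with agonist PEA near its EC80; 0% = agonist at EC80 plus vehicle and 100% = vehicle with no agonist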
Ga16 ag counter: calcium activation in Ga16-expressing cells, counter-screen for TAAR1 antagonist project, cell-based, fluorescence. activation, % at 3 µM. agonist counterscreen. shares compounds with TAAR1 antag. 2,400 compounds, 18% hits. AID 651953, 2012; in the data active = activation above about 12%;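 note: 0% = vehicle wells and 100% = saturating stimulus response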
TAAR1 ag counter: TAAR1 activation by candidate antagonists – cell-based, fluorescence, counter-screen for TAAR1 antagonist project; AID 651955, 2012; shares compounds with TAAR1 antag; 2,400 compounds, 2% hits; hTAAR1 cell line, agonist mode; activation, % at 3 µM; in the data active = activation above about 37%;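 note: CHO cells stably expressing TAAR1 with calcium dye readout; 0% = DMSO vehicle and 100% = full agonist response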
* marks the source's active call; other numbers are inactive results; i = inactive; . = no result shown. Hits are enriched below; roughly 3.9% of the tested compounds scored in any of these assays.

SMILES	CRFBP-R2 agonist	TAAR1 antag	TMEM16A inh	CRFR2-BP antag	TMEM16A act	TAAR1 ag	TMEM16A reconf	HEK293 Ca mobil	YFP-HEK293 quench	ClC-1 rat inh	nonsel antag count	TAAR1 ant conf	Ga16 ag counter	TAAR1 ag counter
O=C(Nc1nc(-c2ccc(F)c(F)c2)cs1)c1ccc(OCC2CCCO2)cc1 (stereo unspecified)	2	54*	25*	-25	i	7	i	i	-1.2	-7	33*	35	9	4
COCCNC(=O)Cn1c(=O)oc2cc(S(=O)(=O)N3CC(C)CC(C)C3)ccc21 (stereo unspecified)	0	1	i	1	i	2	.	.	.	.	.	.	.	.
O=C(CSc1ccc(Cl)cc1)N1CCN(c2ccc(Cl)cc2[N+](=O)[O-])CC1	1	67*	100*	-18	i	2	i	i	-1.1	-2	25*	45	4	1
COc1ccc(/C=C2\SC(=S)N(NS(=O)(=O)c3ccc(C)cc3)C2=O)c(OC)c1	0	68*	25*	35	i	16	23%*	i	-0.99	-14	16	33	8	5
Cc1c(/C=N/NC(=O)c2ccccc2O)c2ccccn2c1C(=O)c1ccc(F)cc1	5	93*	100*	-17	i	13	34%*	i	-0.92	-14	48*	94*	12*	10
CCc1ccc(NC(=O)c2cnc(N3CCN(c4ccccn4)CC3)c3ccccc23)cc1	3	68*	i	-8	i	17	i	i	-1.2	0	37*	55*	12*	10
CN1C(=O)/C(=C\c2ccccc2OCc2ccccc2)SC1=S	1	2	i	17	i	-1	.	.	.	.	.	.	.	.
COc1cccc(N2CCN(c3ncnc4c3cnn4-c3ccc(C)cc3C)CC2)c1	3	96*	100*	22	i	4	32%*	i	-1.1	-6	48*	65*	9	5
COc1cccc(CNC(=O)COc2ccc(C(=O)c3ccccc3)cc2)c1	5	13	i	11	i	0	.	.	.	.	.	.	.	.
Cc1ccc(C(=O)Nc2ccc(C)c(S(=O)(=O)Nc3ccccc3Cl)c2)s1	-1	68*	100*	-8	i	5	i	i	-0.22	18	20	23	3	-1
COc1ccc(CCNc2oc(COc3ccc(Br)cc3)nc2C#N)cc1OC	-5	93*	100*	14	i	5	i	i	-0.96	-18	47*	65*	9	4
CCC(C)Nc1nc(-c2cccc(OC)c2O)nc2ccccc12 (stereo unspecified)	-3	57*	100*	-12	i	18	28%*	i	-1.1	-9	21	36	11	25
COc1ccc(C)cc1NC(=O)C/C(C)=N/NC(=O)Cc1cccc2ccccc12	0	-4	i	-13	i	-1	.	.	.	.	.	.	.	.
Cc1ccccc1C(=O)Oc1ccc(-c2csnn2)cc1	1	22	i	5	i	1	.	.	.	.	.	.	.	.
CCOC(=O)C1CCCN(C(=O)c2cc(-c3ccco3)nc3ccccc23)C1 (stereo unspecified)	-1	0	.	0	i	4	.	.	.	.	.	.	.	.
Cc1ccc(-n2cccc2/C=C2/C(=N)N3C(=NC2=O)SN=C3S(C)(=O)=O)cc1	-2	26	i	34	i	6	.	.	.	.	.	.	.	.
O=c1c2ccccc2sn1-c1ccc(S(=O)(=O)N2CCCC2)cc1	4	8	i	-4	i	16	.	.	.	.	.	.	.	.
CCOC(=O)C1=C(COC(=O)CCOc2ccccc2C)NC(=O)NC1C (stereo unspecified)	0	8	i	-1	i	1	.	.	.	.	.	.	.	.
CC(C)(C)c1ccc(OCc2ccc(C(=O)Nc3cccnc3)o2)cc1	3	75*	25*	-3	i	9	25%*	i	-0.99	-14	50*	61*	11	12
O=C(NCC1CCCO1)c1nn2c(C(F)(F)F)cc(-c3ccc(Br)o3)nc2c1Br (stereo unspecified)	1	3	i	-14	i	3	.	.	.	.	.	.	.	.
COc1cc(SC#N)ccc1N=Cc1c(C)[nH]n(-c2ccc(Cl)cc2)c1=O	-1	13	i	-12	i	1	.	.	.	.	.	.	.	.
COc1ccc(C2=NS(=O)(=O)N(C)C(C(=O)N3CCc4ccccc4C3)=C2)cc1OC	-1	68*	25*	-1	i	24	26%*	i	-0.93	-9	40*	50*	11	51*
